Where two headings read alike, the source gives them in different places. One block for each compound: values may come before it.
Legend:
[1] = target: T1, SULT1E1 (Homo sapiens, UniProt P49888); type: in vivo; conditions: 600 mg q.d.; day 18 vs day 1; three subjects
T1 sequence (P49888 1-294): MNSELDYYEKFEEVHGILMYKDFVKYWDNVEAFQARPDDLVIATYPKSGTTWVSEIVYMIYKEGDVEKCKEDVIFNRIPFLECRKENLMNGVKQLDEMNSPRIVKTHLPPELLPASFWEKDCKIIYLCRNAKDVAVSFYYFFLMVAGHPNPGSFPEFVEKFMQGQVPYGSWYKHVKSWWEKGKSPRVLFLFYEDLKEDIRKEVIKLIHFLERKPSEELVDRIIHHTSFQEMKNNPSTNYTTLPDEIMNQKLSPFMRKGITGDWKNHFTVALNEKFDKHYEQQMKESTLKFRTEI
In short: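 Plasma from three subjects, sampled on day 1 (oral contraceptive alone) and day 18 (with test compound 600 mg q.d.), was split into duplicate aliquots. One aliquot was hydrolysed with purified arylsulfatase and the other with genetically modified β-glucuronidase, in 1 M Tris-HCl pH 8.0 buffer (stock), at 50°C for 1 h. Total EE was measured by LC-MS/MS. EE AUClast with and without hydrolysis was computed by linear-up/log-down trapezoids.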

[2] = target: T1, SULT1E1; experiment: SULT1E1 in vitro inhibition test; type: biochemical
In short: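 Recombinant human SULT1E1 expressed in E. coli was incubated with EE 5 nM as substrate. Test compound was tested at 0.8, 2, 8, 20, 80 and 200 µM, with quercetin 0.5 µM as positive control and a DMSO solvent control. Metabolite formation was read by UHPLC-MS/MS peak area, and activity was expressed relative to solvent control (n = 3). IC50 came from a sigmoidal fit; tentative Ki came from Cheng–Prusoff assuming competitive inhibition and substrate concentration equal to Km.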

[3] = Safety and tolerability; type: in vivo, human; conditions: 600 mg q.d. with oral contraceptive, healthy women
In short: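 Throughout the study in healthy women, TEAEs, serious TEAEs and TEAEs leading to discontinuation were monitored, covering oral contraceptive alone and co-administration with test compound 600 mg q.d. Intensity (mild/moderate) and investigator-judged relatedness were recorded. Clinical laboratory parameters, vital signs and ECG were also assessed.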

[4] = target: T2, UGT1A1 (Homo sapiens, UniProt P22309); type: in vivo; conditions: 600 mg q.d.; day 18 vs day 1; three subjects
T2 sequence (P22309 26-533): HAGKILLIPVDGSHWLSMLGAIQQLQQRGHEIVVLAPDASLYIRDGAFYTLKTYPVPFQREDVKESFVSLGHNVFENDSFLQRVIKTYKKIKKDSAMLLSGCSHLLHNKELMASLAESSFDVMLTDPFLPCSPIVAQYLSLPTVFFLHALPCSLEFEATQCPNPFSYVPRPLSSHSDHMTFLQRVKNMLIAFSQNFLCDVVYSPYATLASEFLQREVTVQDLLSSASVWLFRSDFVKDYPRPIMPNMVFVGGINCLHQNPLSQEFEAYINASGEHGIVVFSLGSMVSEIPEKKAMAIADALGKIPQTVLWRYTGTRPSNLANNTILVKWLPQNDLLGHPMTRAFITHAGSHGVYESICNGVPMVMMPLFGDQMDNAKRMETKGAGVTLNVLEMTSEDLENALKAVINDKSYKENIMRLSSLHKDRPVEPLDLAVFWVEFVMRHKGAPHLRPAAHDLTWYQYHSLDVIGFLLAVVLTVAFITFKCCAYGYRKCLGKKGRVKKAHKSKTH

[5] = target: T3, CYP3A4 (Homo sapiens, UniProt P08684); conditions: in vitro studies; cited from earlier work
T3 sequence (P08684 whole entry): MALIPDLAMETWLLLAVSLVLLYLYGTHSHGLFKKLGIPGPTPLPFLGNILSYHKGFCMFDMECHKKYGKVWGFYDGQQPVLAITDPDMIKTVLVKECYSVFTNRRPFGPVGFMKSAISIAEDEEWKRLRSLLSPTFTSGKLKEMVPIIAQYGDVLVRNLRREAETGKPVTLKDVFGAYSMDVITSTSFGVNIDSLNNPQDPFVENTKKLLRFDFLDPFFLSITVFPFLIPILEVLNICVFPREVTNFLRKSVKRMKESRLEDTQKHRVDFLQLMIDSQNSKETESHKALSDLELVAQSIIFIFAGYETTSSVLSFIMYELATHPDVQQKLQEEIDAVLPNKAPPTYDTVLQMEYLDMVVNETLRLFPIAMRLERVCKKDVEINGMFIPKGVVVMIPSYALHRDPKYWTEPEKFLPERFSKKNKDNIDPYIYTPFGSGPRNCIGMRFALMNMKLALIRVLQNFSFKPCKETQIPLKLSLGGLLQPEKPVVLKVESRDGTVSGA

[6] = target: T3, CYP3A4; experiment: In vitro CYP3A4 inhibition and induction by ziritaxestat and predictions from it; type: in vitro ADME; conditions: data on file
[7] = target: T3, CYP3A4; conditions: cited from earlier work
[8] = type: in vivo, human; conditions: for AUC(0-inf) / Cmax / Tmax / half-life: female, human, plasma, oral; for AUC(0-inf): AUC0–inf; for AUC(0-inf) / Cmax: mean (CV%); for Tmax: median (minimum, maximum); for half-life: t 1/2, mean (CV%)
In short: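 Healthy women received a single oral contraceptive dose (0.03 mg EE, 3 mg DRSP) fed on days 1, 8 and 18, with test compound 600 mg once daily on days 8–23. Blood was drawn predose and at 0.5–120 h postdose. EE and DRSP were measured by validated UHPLC-MS/MS (LLOQ 2.5 pg/mL and 0.5 ng/mL). LS geometric mean ratios (90% CI) of ln Cmax and AUC0–inf came from a mixed model (day fixed, subject random).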

[9] = OC + ziritaxestat 600 mg q.d. (day 8, SD), n = 14
[10] = OC + ziritaxestat 600 mg q.d. (day 18, MD), n = 13
[11] = day 18 test vs. day 1 reference, ziritaxestat 600 mg q.d.

effect on EE sulfation in vivo (in words) [1]: potent inhibitor of sulfation
IC50 [2]: < 800 nM
effect on EE glucuronidation in vivo (in words) [4]: potential weak inhibitory effect
mode of CYP3A4 inhibition [6]: competitive and reversible
SMILES: CCc1nc2c(C)cc(N3CCN(CC(=O)N4CC(O)C4)CC3)cn2c1N(C)c1nc(-c2ccc(F)cc2)c(C#N)s1 [ziritaxestat]
tolerability (in words) [3]: generally well tolerated
CYP3A4 induction and inhibition in vitro (in words) [5]: weak inducer and inhibitor

SMILES: C[C@@H](c1ncncc1F)[C@](O)(Cn1cncn1)c1ccc(F)cc1F [voriconazole]
increase of the systemic exposure of EE on co-administration ([7]; strong CYP3A4 inhibitor co-administered): 60%

AUC(0-inf) [8, 9]: 686 ng·h/mL
AUC(0-inf) [8, 10]: 708 ng·h/mL
AUC(0-inf) ([8]; OC alone (day 1), n = 15): 574 ng·h/mL
Cmax [8, 9]: 21.4 ng/mL
Cmax [8, 10]: 22.6 ng/mL
Cmax ([8]; OC alone (day 1), n = 15): 20.7 ng/mL
Tmax [8, 9]: 2.5 h
Tmax [8, 10]: 4 h
half-life [8, 9]: 44.7 h
half-life [8, 10]: 43.4 h
half-life ([8]; OC alone (day 1), n = 15): 39 h
SMILES: C[C@]12CCC(=O)C=C1[C@@H]1C[C@@H]1[C@H]1[C@@H]3[C@@H]4C[C@@H]4[C@@]4(CCC(=O)O4)[C@@]3(C)CC[C@@H]12 [Drospirenone, drospirenone]

SMILES: CC(C)(C)NC(=O)N[C@H](C(=O)N1C[C@H]2[C@@H]([C@H]1C(=O)NC(CC1CCC1)C(=O)C(N)=O)C2(C)C)C(C)(C)C (some centres unmarked) [boceprevir]
increase in DRSP exposure on co-administration ([7]; strong CYP3A4 inhibition): 100%

inhibition at 0.5 µM ([2]; read-out: inhibition of SULT1E1): 66%
SMILES: O=c1c(O)c(-c2ccc(O)c(O)c2)oc2cc(O)cc(O)c12 [quercetin, Quercetin]

increase of AUC0–inf on co-administration with ziritaxestat [8, 11]: 2.4 fold
increase of Cmax on co-administration with ziritaxestat [8, 11]: 2.8 fold
AUC(0-inf) [8, 9]: 2.02 ng·h/mL
AUC(0-inf) [8, 10]: 2.18 ng·h/mL
AUC(0-inf) ([8]; OC alone (day 1), n = 15, fed): 0.967 ng·h/mL
Cmax [8, 9]: 0.122 ng/mL
Cmax ([8]; OC alone (day 1), n = 15): 0.047 ng/mL
half-life [8, 9]: 30.1 h
half-life ([8]; OC alone (day 1), n = 15): 22 h
SMILES: C#C[C@]1(O)CC[C@H]2[C@@H]3CCc4cc(O)ccc4[C@H]3CC[C@@]21C [Ethinyl estradiol, ethinyl estradiol]
